Source: PubChem BioAssay
RanGTP-Impb inh: inhibitors of RanGTP-importin-beta interaction, primary screen, biochemical, FRET, CFP-Ran, YFP-importin-beta, homogeneous. Ran GTPase (GTP-bound) - importin-beta complex. cell-free CFP-Ran/YFP-importin-beta FRET ratio. inhibition, % (test concentration not listed). 1.1% of 300,000 active;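 active = more than half of the replicate wells show a fall in the fluorescence ratio signal beyond about 16%, limit read from the data, passing the limit was not always enough; inconclusive = exactly half of the replicate wells pass the set limit; inactive = fewer than half of replicates pass the limit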;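 also: 0% = DMSO wells and 100% = Ran loaded with GDP instead of GTP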
Runt-CBFb FRET: inhibitors of RUNX1 Runt–CBFb binding, primary screen, biochemical, FRET, Cerulean-Runt, Venus-CBFb, uHTS | Cerulean-Runt/Venus-CBFb FRET ratio 530/480, 1 h | 0.46% of 220,000 active | inhibition, % at 20 µM | AID 1496, 2009;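 active = inhibition over about 50% at 20 µM in the single-dose screen, limit read from the data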;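 also: 0% = DMSO wells and 100% = excess unlabeled CBFb competitor control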
Target sequence (Q01196 whole entry, looked up): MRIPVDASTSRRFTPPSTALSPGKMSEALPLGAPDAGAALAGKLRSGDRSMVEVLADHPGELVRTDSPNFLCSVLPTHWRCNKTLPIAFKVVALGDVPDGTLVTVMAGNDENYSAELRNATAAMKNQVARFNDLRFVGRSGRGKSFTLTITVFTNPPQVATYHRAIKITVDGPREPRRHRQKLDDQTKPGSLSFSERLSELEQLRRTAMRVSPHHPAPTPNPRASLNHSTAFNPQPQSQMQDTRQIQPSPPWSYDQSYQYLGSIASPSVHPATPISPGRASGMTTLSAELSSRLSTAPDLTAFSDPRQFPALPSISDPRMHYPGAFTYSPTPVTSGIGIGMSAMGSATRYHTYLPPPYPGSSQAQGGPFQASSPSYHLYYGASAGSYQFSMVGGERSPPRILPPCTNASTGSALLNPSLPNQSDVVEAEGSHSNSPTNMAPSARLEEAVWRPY
Target sequence (Q13951 whole entry, looked up): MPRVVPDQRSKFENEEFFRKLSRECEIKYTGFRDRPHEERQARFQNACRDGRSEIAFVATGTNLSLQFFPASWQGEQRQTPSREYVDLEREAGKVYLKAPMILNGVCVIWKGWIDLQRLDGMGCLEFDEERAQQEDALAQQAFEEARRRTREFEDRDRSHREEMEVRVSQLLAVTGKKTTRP
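Buffer or medium: Tris pH 7.5 buffer with BSA. Assay system: Cerulean-labeled Runt domain protein. Amount: each fluorescent fusion protein 100 nM. Read-out basis: loss of energy transfer signal. Incubation: 1 h compound exposure, room temperature. Probe or stimulus: Venus-CBFb binding partner, 100 nM. Detection: FRET, excitation 422 nm, emission at 530 and 480 nm.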
proKLK7 act: proKLK7 zymogen activators, primary screen, biochemical, fluorescence intensity. activation, % at 7 µM. 0.9% of 370,000 active. Kallikrein-7 (Homo sapiens), P49862. purified proKLK7, EDANS-DABCYL substrate fluorescence; 100% is mature enzyme control, 0% vehicle. AID 652039, 2013;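 active = activation above the mean of all tested compounds plus 3 SD, computed per campaign excluding outliers beyond control limits, cut at about 13% in these data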
AI-2 QS mod: Vibrio harveyi AI-2 quorum sensing modulators, primary screen, JMH597 strain, luminescence/OD600 ratio | Vibrio harveyi JMH597 AI-2 luminescence/OD600 ratio, 9 h; active compounds read low; strain lacks LuxN and CqsS sensors; 0 = neutral-control median | activity change, % at 7.5 µM | 0.4% of 300,000 active | AID 2094, 2009; in the data active = activity change below about -75%, passing the limit was not always enough; inconclusive = no clear call, values can overlap the other calls;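 also: luminescence divided by OD600 gain over 9 h not by final OD600 alone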
Wee1 stabilizer: Wee1 degradation inhibitors, primary screen, cell-based, HeLa, Wee1K328M-luciferase, luminescence. Wee1-like protein kinase (Homo sapiens), P30291. HeLa Luc-Wee1K328M stability; 100% = proteasome inhibitor MG132 effect. reporter increase, % at 5 µM. 1.2% of 220,000 active;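 active = activation above the mean of all tested compounds plus 3 SD, set per screening run, cut at about 8.8% in these data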;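 also: cells exposed to compound for 20 h before luminescence read; 0% = DMSO alone and 100% = MG132 at 30 µM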
Runt-SMMHC FRET: inhibitors of RUNX1 Runt–CBFb-SMMHC binding, primary screen, biochemical, FRET, Cerulean-Runt, Venus-CBFb-SMMHC, uHTS; AID 1434, 2008; inhibition, % at 20 µM; Cerulean-Runt/Venus-CBFb-SMMHC FRET ratio 530/480, 1 h; 0.74% of 220,000 active;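 active = mean inhibition across duplicate retests at 20 µM reaching about 50%, limit read from the data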;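 also: 0% = DMSO wells and 100% = wells with excess untagged CBFb-SMMHC; inhibitors lower the FRET ratio by blocking Runt binding to CBFb-SMMHC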
JMH597 growth rt: Vibrio harveyi growth inhibition, confirmation, counter-screen for AI-2 quorum sensing project, JMH597 strain, OD600 absorbance. shares compounds with AI-2 QS mod. 9 h; lacks LuxN and CqsS sensors. growth inhibition, % at 7.5 µM. 1% of 750 active. AID 2726, 2010;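 active = every replicate shows growth inhibition above 50%; inconclusive = at least half, but not all, replicates pass that cutoff; inactive = fewer than half of replicates pass it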
BB721 lum counter: luminescence inhibition in constitutive-on V. harveyi, confirmation, counter-screen for LuxS inhibitor project, strain BB721, luminescence readout; shares compounds with AI-2 QS mod; Vibrio harveyi BB721 luminescence, 9 h; inhibition, % at 7.5 µM; 95% of 750 active; AID 2727, 2010;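 active = inhibition above about 80% in every replicate, not just on average, limit read from the data; inconclusive = at least half of replicates past the limit, but not all; inactive = fewer than half of replicates past the limit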
BB721 growth rt: growth inhibition of V. harveyi BB721, confirmation, cytotoxicity control for AI-2 quorum sensing inhibitors, strain BB721, absorbance OD600. Vibrio harveyi BB721 growth, 9 h. shares compounds with AI-2 QS mod. AID 2728, 2010. growth inhibition, % at 7.5 µM. 3% of 750 active;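 active = every replicate shows growth inhibition above 50%; inconclusive = at least half but not all replicates above 50% inhibition; inactive = under half of replicates above 50% inhibition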
AI-2 QS JMH597: Vibrio harveyi AI-2 signaling luminescence modulation – JMH597 strain, confirmation. shares compounds with AI-2 QS mod. 97% of 750 active. Vibrio harveyi JMH597 AI-2 quorum sensing luminescence, 9 h; luxN and CqsS knockout, AI-2 only. inhibition, % at 7.5 µM;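 active = every replicate shows more than 75% inhibition of signal versus neutral control wells; inconclusive = half to three quarters of replicates exceed 75% inhibition; inactive = fewer than half of replicates exceed 75% inhibition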
An asterisk follows results filed as active; ? = inconclusive; nt = no result shown. An excerpt weighted towards active compounds, which were near 2.9% of everything screened.

SMILES	RanGTP-Impb inh	Runt-CBFb FRET	proKLK7 act	AI-2 QS mod	Wee1 stabilizer	Runt-SMMHC FRET	JMH597 growth rt	BB721 lum counter	BB721 growth rt	AI-2 QS JMH597
CC1(c2ccccc2)NC(=O)N(CC(=O)NCCC2=CCCCC2)C1=O (configuration not stated)	1	-2	0	-90*	-1	1	4	91*	-1	95*
c1ccc(CCN(Cc2ccccc2)C2CCN(C3CCCC3)CC2)cc1	0	-2	0	8	0	2	nt	nt	nt	nt
O=C(Cn1cnc2ccccc2c1=O)Nc1ccc2c(c1)CCC2	?	0	0	-83*	4	3	7	99*	-6	99*
Oc1ccc(/C=N/Nc2cc(N3CCOCC3)nc(N3CCOCC3)n2)cc1O	2	4	-10	12	-1	10	nt	nt	nt	nt
O=C(c1ccc2c3n(nc2c1)-c1ccccc1CO3)N1CCCCC1	4	2	0	-84*	nt	2	25	89*	26	95*
Nc1cccc(C(=O)Nc2cccc3ncccc23)c1	2	nt	0	?	nt	nt	2	5	17	-3
O=C(Cc1ccsc1)Nc1ccc(S(=O)(=O)C(F)F)cc1	-2	0	0	-87*	5	-2	19	97*	-17	100*
CCNC(=O)Nc1ccc2c(c1)C(=O)N(C)[C@H]1CC[C@H](CC(=O)N[C@H](C)c3ccccc3)O[C@@H]1CO2	nt	nt	0	nt	nt	nt	nt	nt	nt	nt
CCc1ccc(CCC(=O)Nc2ccc(C(=O)O)cc2)o1	8	nt	0	-54	nt	nt	nt	nt	nt	nt
S=c1[nH]nc(-c2cccc(Cl)c2)n1CCN1CCCCC1	0	5	0	22	-4	3	nt	nt	nt	nt
O=C(/C=C/c1cccc(F)c1)Nc1ccc(S(=O)(=O)N2CCOCC2)cc1	nt	nt	0	nt	nt	nt	nt	nt	nt	nt
O=C(c1cc(COc2c(F)cccc2F)on1)N1CCc2ccccc2C1	0	nt	0	?	-2	nt	4	87*	8	91*
COc1ccc(NCc2cc(=O)oc3cc(NC(C)=O)ccc23)cc1	?	nt	-1	-81*	nt	nt	8	88*	8	93*
COc1ccc(OC)c(N(CC(=O)Nc2cccnc2)S(=O)(=O)c2ccc(OC)c(OC)c2)c1	3	-1	0	10	0	-3	nt	nt	nt	nt
Cc1nn(CC(=O)Nc2ccc(C(=O)N3CCCC3)cc2)c(=O)c2ccccc12	-1	0	0	-83*	-4	-2	-29	94*	-22	96*
Clc1ccc(CON/C=N/c2ncnc3sccc23)cc1	-1	-2	0	-93*	-2	-1	17	98*	10	99*
Cc1cccc(-c2nnc(SCC(=O)C(C)(C)C)n2C)c1	-2	-5	0	7	-1	1	nt	nt	nt	nt
Nn1c(SCC(=O)Nc2ccc(OC(F)F)cc2)nnc(Cc2ccccc2)c1=O	0	nt	0	-92*	nt	nt	53	96*	?	97*
CN(C)CCn1c(SCc2ccccc2C#N)nc2c(sc3ccccc32)c1=O	1	nt	11	20	nt	nt	nt	nt	nt	nt
O=C(CNc1ccc(Br)cc1)c1ccc(O)cc1	-1	-1	-1	-82*	1	0	-13	90*	-42	93*
CC1(c2ccccc2)NC(=O)N(CC(=O)NC(=O)NCc2ccco2)C1=O (configuration not stated)	-3	-1	0	-82*	-2	-1	-16	88*	-6	92*
Fc1ccc(CSc2nnc(-c3cccs3)o2)cc1	5	-2	0	-89*	-2	-3	13	97*	9	97*
CCOC(=O)N1CC=C2C(C#N)=C(N)C(C#N)(C#N)[C@H](c3ccsc3)[C@H]2C1	9	-1	8	30	4	-5	nt	nt	nt	nt
CCN(CC)C(=O)[C@H]1C[C@@H]2[C@H](C[C@@H](c3ccccc3)[C@H]1C)N(c1ccc(F)cc1)C(=O)N2C/C=C(\C)CCC=C(C)C	nt	nt	0	nt	nt	nt	nt	nt	nt	nt
O=C(c1cc(C2CC2)on1)N1CCCC(N2CCN(c3ccc(F)cc3)CC2)C1 (configuration not stated)	-5	nt	1	-1	nt	nt	nt	nt	nt	nt
SMILES	RanGTP-Impb inh	Runt-CBFb FRET	proKLK7 act	AI-2 QS mod	Wee1 stabilizer	Runt-SMMHC FRET	JMH597 growth rt	BB721 lum counter	BB721 growth rt	AI-2 QS JMH597
CC(C)=CC(=O)OCC(=O)Nc1ccc(SC(F)F)cc1	-4	-1	0	-87*	-2	3	19	93*	-3	96*
COc1ccc(CNC(=O)Nc2ccc(C)cc2)cc1	3	-1	0	-79*	-1	-4	0	88*	-14	92*
COc1ccc(C(=O)C2CCCN(S(=O)(=O)c3ccc(C(C)=O)cc3)C2)c(C)c1 (configuration not stated)	1	nt	0	17	nt	nt	nt	nt	nt	nt
Cc1ccc(CNC(=O)c2cnc(-c3ccccn3)nc2C(F)(F)F)cc1	6	-2	0	10	-1	-1	nt	nt	nt	nt
COc1ccc(-c2cc(NC=O)c3ncc(-c4cccc(OC)c4)n3c2)cc1	nt	nt	0	nt	nt	nt	nt	nt	nt	nt
O=C(NCCOc1ccccc1)c1cc2ccccc2o1	?	-2	0	-82*	5	3	7	87*	-7	92*
